In PubChem BioAssay AID588732 (Vanderbilt Specialized Chemistry Center, 2011):
Activity calls are given as the source filed them.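 How the source made its calls: active means compound shifting glutamate potency twofold either way, or pushing peak response under 75% or over a set limit; inactive means the rest.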

Target: Metabotropic glutamate receptor 8 (Rattus norvegicus) (UniProt P70579)
Test: rat mGlu8 allosteric modulation, glutamate curve shift, profiling panel, selectivity assay for mGlu5 PAM project, thallium flux, HEK/GIRK cells (AID 588732)
Details: glutamate CRC shift, at 10 µM; for Emax: measured here: glutamate max response with compound
Procedure, shortened: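 Test system: rat mGlu8 receptor expressed in HEK/GIRK cells; Also added: glutamate agonist concentration-response curve; Compound: 10 µM test compound, single dose; Controls: glutamate curve without test compound as reference; Read-out: glutamate EC50 shift and %Emax versus no-compound curve; Measured by: FluoZin2 fluorescence slope reporting thallium flux.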

Metabotropic glutamate receptor 8 (Rattus norvegicus), sequence (P70579 whole entry, looked up): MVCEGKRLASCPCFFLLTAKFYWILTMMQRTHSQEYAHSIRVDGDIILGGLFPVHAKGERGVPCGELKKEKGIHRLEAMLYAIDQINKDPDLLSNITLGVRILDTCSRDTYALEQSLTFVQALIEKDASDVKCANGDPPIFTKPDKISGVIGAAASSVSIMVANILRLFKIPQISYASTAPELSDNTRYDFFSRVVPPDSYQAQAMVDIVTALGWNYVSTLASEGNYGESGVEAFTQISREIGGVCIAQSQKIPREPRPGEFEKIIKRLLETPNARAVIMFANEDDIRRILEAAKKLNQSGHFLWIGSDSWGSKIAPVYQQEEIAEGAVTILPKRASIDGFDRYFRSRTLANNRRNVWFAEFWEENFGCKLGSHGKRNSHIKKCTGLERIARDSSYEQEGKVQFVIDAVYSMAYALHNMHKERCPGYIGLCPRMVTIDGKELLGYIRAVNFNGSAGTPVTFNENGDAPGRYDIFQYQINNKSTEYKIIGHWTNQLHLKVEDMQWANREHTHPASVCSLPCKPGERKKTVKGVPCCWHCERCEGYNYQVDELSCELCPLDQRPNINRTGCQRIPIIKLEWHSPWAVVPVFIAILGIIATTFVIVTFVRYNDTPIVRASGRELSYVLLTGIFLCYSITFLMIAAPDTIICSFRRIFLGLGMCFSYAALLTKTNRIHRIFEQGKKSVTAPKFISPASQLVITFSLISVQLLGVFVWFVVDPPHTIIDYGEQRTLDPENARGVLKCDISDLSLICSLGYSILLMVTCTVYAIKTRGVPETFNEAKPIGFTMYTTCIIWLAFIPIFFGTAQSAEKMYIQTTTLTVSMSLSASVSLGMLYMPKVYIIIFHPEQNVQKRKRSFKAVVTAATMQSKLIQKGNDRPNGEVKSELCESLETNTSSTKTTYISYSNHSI

| fold shift | Emax [%] | Structure (SMILES) |
| --- | --- | --- |
| 1.36 (inactive) | 89 | C[C@@H](NC(=O)c1ccc(C#Cc2cccc(F)c2)cn1)C(C)(C)O |
| 1.1 (inactive) | 92 | CC1(NC(=O)c2ccc(C#Cc3cccc(F)c3)cn2)COC1 |
